Data from publication PMC6147618 (Molecules : A Journal of Synthetic Chemistry and Natural …, 2005).

Assays:
[1] = tested on: Caco-2 monolayers; experiment: Caco-2 monolayer permeability; assay type: in vitro ADME; conditions: Hank's balanced salt solution, 25 mM HEPES pH 7.4, 37°C
Summary of the method: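 Caco-2 cells were grown in DMEM with 10% foetal bovine serum, 2mM L-glutamine and 1% non-essential amino acids, at 37°C, 95% humidity and 5% CO2, on Transwell polycarbonate inserts. Transport was run in air at 37°C and 95% humidity, in HBSS with 25mM HEPES (pH 7.4). Values are means ± sd of 5 monolayers, or n = 3 for co-incubation experiments.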

[2] = tested on: P450; conditions: cited from earlier work

diffusion across the Caco-2 monolayers [1] | Structure (SMILES) | P450-mediated metabolism ([2]; in the absence of alkylamide 3) | effect on P450-mediated metabolism of alkylamide 1 ([2]; alkylamide 3 present together with 1)
non-diffusing | O=C(/C=C/c1ccc(O)c(O)c1)O[C@@H](C(=O)O)[C@@H](OC(=O)/C=C/c1ccc(O)c(O)c1)C(=O)O [cichoric acid] |  | 
 | C/C=C\C=C/CC/C=C/C=C/C(=O)NCC(C)C [compound 1, (2E,4E,8Z,10Z)-N-isobutyldodeca-2,4,8,10-tetraenamide] | rapid metabolism | 
rapidly diffuse | C#CC#CCCCC/C=C/C(=O)NCC(C)C [compound 3, (2E)-N-isobutylundeca-2-ene-8,10-diynamide] |  | prevented the rapid metabolism of 1
